Assay results published in ChEMBL document CHEMBL5104098, “Exploring the structure-activity relationship of benzylidene-2,3-dihydro-1H-inden-1-one compared to benzofuran-3(2H)-one derivatives as inhibitors of tau amyloid fibers” (Eur J Med Chem, 2022).
Activity calls are given as the source filed them. No cut-off for these calls is given here.

Experiments:
[1] = Inhibition of synthetic AcPHF6 peptide aggregation in pH 7.4 phosphate buffer assessed as reduction in fluorescence intensity at 10 uM and measured every minute over 2 hrs by ThT fluorescence assay relative to control
In short: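 Fluorescence read every minute for 2 h, ex 440/em 480 nm. Intrinsic compound fluorescence corrected with peptide-free blank wells. Hexaplicate; % inhibition versus peptide-only control.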

[2] = Displacement of ThT from AcPHF6 in pH 7.4 phosphate buffer assessed as reduction in fluorescence intensity relative to control; settings: dose 10.0 µM
In short: (§1)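 Preformed AcPHF6 fibers (1 mM peptide left 24 h in deionised water) added to give 100 μM fibers with 10 μM ThT in 50 mM phosphate buffer pH 7.4, ≤0.5% DMSO; compound 10 μM (1:1 with ThT). Emission spectra recorded shortly after fiber addition, excitation 440 nm; % decrease calculated from emission intensity at 480 nm.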

[3] = Displacement of ThT from AcPHF6 in pH 7.4 phosphate buffer at 1:1 compound:ThT ratio; in short: as §1
[4] = Inhibition of synthetic AcPHF6 peptide aggregation in pH 7.4 phosphate buffer assessed as reduction in beta sheet formation at 100 uM incubated for 2 hrs by circular dichroism spectroscopy
In short: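 CD samples: 100 μM AcPHF6 in 50 mM phosphate buffer, compound with <0.2% DMSO, 1 mm quartz cell. Spectra taken after 2 h at room temperature, 260–190 nm, 1 nm resolution, 1 s per point, 10 nm bandwidth. Compound level is printed as 10 μM in methods and 100 μM in legend.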

[5] = Inhibition of synthetic AcPHF6 peptide aggregation in pH 7.4 phosphate buffer assessed as reduction in beta sheet fibrillation at 100 uM incubated for 24 hrs by atomic force microscopy analysis
In short: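 AFM imaging of samples taken from the CD preparations after 24 h fibrillation at room temperature; 100 μM AcPHF6 alone or with compound at 100 μM.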

inhibition [1]	inhibition [2]	inhibition [3]	inhibition [4]	inhibition [5]	SMILES
94%	89%	Active	–	–	O=C1/C(=C/c2ccc(O)cc2O)Oc2cc(O)cc(O)c21
72%	76%	Active	–	–	O=C1/C(=C/c2ccc(O)cc2O)Cc2cc(O)cc(O)c21
99%	94%	Active	–	–	O=C1/C(=C/c2cc(O)c(O)c(O)c2)Oc2cc(O)cc(O)c21
91%	88%	Active	–	–	O=C1/C(=C/c2cc(O)c(O)c(O)c2)Oc2c(O)cccc21
68%	70%	Active	–	–	O=C1/C(=C/c2cc(O)c(O)c(O)c2)Oc2ccccc21
93%	85%	Active	–	–	O=C1/C(=C/c2ccc(O)c(O)c2)Oc2cc(O)cc(O)c21
87%	90%	Active	Active	–	O=C1/C(=C/c2cc(O)c(O)c(O)c2)Cc2cc(O)cc(O)c21
71%	42%	Active	Active	Active	O=C1/C(=C/c2cc(O)c(O)c(O)c2)Cc2ccccc21
78%	65%	Active	–	–	O=C1/C(=C/c2ccc(O)c(O)c2)Cc2cc(O)cc(O)c21
69%	45%	Active	–	–	COc1cccc(/C=C2\Oc3c(OC)cccc3C2=O)c1
83%	78%	Active	Active	–	O=C1/C(=C/c2cc(O)c(O)c(O)c2)Cc2c(O)cccc21
